Tests used:
GLP [1] = target: T1, GLP (Homo sapiens, UniProt Q9H9B1); test: Western blot of GLP protein levels in cancer cells; type: cell-based; settings: 24 h, WB
T1 sequence (Q9H9B1 1-1298): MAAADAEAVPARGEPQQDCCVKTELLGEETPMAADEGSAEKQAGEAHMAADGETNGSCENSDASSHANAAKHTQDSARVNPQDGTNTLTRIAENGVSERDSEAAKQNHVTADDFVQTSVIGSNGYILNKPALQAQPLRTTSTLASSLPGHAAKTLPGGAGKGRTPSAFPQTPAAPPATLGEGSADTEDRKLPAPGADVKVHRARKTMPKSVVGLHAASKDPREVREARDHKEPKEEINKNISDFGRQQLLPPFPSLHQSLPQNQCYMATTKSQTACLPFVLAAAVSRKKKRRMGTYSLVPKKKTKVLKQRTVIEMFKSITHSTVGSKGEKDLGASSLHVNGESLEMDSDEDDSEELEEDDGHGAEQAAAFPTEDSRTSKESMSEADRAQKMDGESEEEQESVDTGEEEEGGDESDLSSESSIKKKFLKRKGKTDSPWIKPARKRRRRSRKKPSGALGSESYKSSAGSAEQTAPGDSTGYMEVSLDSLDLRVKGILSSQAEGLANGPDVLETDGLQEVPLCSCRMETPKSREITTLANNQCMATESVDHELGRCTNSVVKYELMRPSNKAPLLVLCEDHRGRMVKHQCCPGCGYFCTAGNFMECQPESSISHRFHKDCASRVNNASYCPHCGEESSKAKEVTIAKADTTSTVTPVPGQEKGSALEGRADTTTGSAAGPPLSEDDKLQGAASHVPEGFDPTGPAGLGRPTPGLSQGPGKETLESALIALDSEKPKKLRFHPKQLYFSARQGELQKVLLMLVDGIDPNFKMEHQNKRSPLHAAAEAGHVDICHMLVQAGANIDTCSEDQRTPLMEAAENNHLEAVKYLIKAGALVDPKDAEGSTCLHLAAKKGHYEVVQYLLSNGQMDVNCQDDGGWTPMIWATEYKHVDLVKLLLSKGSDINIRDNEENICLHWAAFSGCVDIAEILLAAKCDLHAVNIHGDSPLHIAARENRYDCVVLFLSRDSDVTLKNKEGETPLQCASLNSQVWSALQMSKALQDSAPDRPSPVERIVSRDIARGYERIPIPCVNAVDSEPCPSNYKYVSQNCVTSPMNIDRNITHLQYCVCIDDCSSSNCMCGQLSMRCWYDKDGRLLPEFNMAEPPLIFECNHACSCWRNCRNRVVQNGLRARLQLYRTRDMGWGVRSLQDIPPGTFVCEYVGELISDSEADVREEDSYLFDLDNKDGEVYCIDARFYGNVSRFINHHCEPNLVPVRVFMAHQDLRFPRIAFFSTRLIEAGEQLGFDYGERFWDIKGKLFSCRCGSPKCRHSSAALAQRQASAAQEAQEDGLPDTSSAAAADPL
Method in brief: (§1)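 Cells (22Rv1, K562, H1299) were treated for 24 h at the indicated concentrations; 22Rv1 time courses were run at 3 μM. Cells were lysed in RIPA with protease inhibitors, and 10–30 μg of protein was resolved by SDS-PAGE and transferred to PVDF. Blots were probed overnight at 4 °C, with vinculin/β-actin as loading controls. Band intensity was normalised to DMSO, with n = 2 independent experiments (mean ± SD).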

G9a [2] = target: T2, G9a (Homo sapiens, UniProt Q96KQ7); test: Western blot of G9a protein levels in cancer cells; type: cell-based; settings: 24 h, WB
T2 sequence (Q96KQ7 1-1210): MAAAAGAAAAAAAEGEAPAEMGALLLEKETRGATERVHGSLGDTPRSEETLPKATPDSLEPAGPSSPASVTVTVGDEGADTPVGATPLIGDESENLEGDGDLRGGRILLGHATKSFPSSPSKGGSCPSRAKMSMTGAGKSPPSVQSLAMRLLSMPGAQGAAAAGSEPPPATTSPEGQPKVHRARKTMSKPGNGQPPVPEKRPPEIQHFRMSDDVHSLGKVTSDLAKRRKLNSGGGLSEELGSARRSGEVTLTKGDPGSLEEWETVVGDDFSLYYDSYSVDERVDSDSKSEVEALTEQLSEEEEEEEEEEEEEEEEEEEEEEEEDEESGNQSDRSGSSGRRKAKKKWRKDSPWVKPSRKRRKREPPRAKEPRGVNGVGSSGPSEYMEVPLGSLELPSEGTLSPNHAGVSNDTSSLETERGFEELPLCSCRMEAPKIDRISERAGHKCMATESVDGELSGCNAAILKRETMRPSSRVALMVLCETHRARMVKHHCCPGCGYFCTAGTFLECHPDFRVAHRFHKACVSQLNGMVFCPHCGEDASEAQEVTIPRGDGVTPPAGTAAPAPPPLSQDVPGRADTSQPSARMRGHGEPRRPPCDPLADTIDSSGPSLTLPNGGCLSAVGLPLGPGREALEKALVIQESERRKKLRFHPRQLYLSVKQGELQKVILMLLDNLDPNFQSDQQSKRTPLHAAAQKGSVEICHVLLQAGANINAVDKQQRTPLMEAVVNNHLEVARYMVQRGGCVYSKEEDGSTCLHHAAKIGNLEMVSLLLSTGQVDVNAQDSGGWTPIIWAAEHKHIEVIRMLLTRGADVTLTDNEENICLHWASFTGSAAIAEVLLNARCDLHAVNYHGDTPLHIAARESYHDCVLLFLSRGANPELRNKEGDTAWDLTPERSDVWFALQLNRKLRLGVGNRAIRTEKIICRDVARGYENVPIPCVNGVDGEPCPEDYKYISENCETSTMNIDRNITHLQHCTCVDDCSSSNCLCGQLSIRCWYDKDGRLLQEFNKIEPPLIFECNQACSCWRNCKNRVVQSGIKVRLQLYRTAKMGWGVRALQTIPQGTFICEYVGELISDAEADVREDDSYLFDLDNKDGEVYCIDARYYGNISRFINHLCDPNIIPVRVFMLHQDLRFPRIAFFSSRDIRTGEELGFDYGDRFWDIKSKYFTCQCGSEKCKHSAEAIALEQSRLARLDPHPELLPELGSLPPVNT
Method in brief: as §1

G9a [3] = target: T2, G9a; test: G9a radioactive methyltransferase assay; type: biochemical; settings: indicated concentrations, duplicate (Figure 4B)
Method in brief: (§2)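 Enzyme activity was measured with a radioisotope-based MT HotSpot methyltransferase assay run by a contract laboratory. Test compounds were run at the indicated concentrations, in duplicate. Data are mean ± SD of the two duplicate experiments.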

GLP [4] = target: T1, GLP; test: GLP radioactive methyltransferase assay; type: biochemical; settings: indicated concentrations, duplicate (Figure 4C)
Method in brief: as §2

K562 cells = test: Cell viability assay; type: cell-based; settings: 7 days treatment, WST-8 (CCK-8)
Method in brief: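 K562 cells were grown at 37 °C in 5% CO2 and exposed to serial dilutions of the test compound for 7 days. Viability was read with CCK-8 (WST-8) as absorbance at 450 nm, with 690 nm as reference. IC50 came from curve fitting. Values are mean ± SD from four independent biological experiments.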

G9a mRNA = test: RT-qPCR of G9a mRNA in H1299 cells; type: cell-based; settings: 3 μM, 24 h, normalized to DMSO
Method in brief: (§3)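 H1299 cells were treated with DMSO or test compound at 3 μM for 24 h. Total RNA was extracted and reverse-transcribed to cDNA. qPCR used gene-specific primers for G9a and GLP, and a GAPDH primer set was included.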

GLP mRNA = test: RT-qPCR of GLP mRNA in H1299 cells; type: cell-based; settings: 3 μM, 24 h, normalized to DMSO
Method in brief: as §3

| Compound | GLP degradation, in words (GLP [1]; 22Rv1 cells, 0.3 or 3 μM) | G9a degradation, in words (G9a [2]; 22Rv1 cells, 0.3 or 3 μM) | inhibition of G9a enzymatic activity (G9a [3]) | inhibition of GLP enzymatic activity (GLP [4]) | other results |
| --- | --- | --- | --- | --- | --- |
| COc1cc2c(NC3CCN(CCCC(=O)NCCC(=O)N[C@H](C(=O)N4C[C@H](O)C[C@H]4C(=O)NCc4ccc(-c5scnc5C)cc4)C(C)(C)C)CC3)nc(N3CCC(F)(F)CC3)nc2cc1OCCCN1CCCC1 [Compound 1, (2S,4R)-1-((S)-2-(3-(4-(4-((2-(4,4-difluoropiperidin-1-yl)-6-methoxy-7-(3-(pyrrolidin-1-yl)propoxy)quinazolin-4-yl)amino)piperidin-1-yl)butanamido)propanamido)-3,3-dimethylbutanoyl)-4-hydroxy-N-(4-(4-methylthiazol-5-yl)benzyl)pyrrolidine-2-carboxamide] | moderate | moderate | – | – | – |
| COc1cc2c(NC3CCN(CCCC(=O)NCCOCCC(=O)N[C@H](C(=O)N4C[C@H](O)C[C@H]4C(=O)NCc4ccc(-c5scnc5C)cc4)C(C)(C)C)CC3)nc(N3CCC(F)(F)CC3)nc2cc1OCCCN1CCCC1 [Compound 11, (2S,4R)-1-((S)-2-(3-(2-(4-(4-((2-(4,4-difluoropiperidin-1-yl)-6-methoxy-7-(3-(pyrrolidin-1-yl)propoxy)quinazolin-4-yl)amino)piperidin-1-yl)butanamido)ethoxy)propanamido)-3,3-dimethylbutanoyl)-4-hydroxy-N-(4-(4-methylthiazol-5-yl)benzyl)pyrrolidine-2-carboxamide] | – | did not degrade | – | – | – |
| COc1cc2c(NC3CCN(CCCC(=O)NCCCCCCCCCCCC(=O)N[C@H](C(=O)N4C[C@@H](O)C[C@@H]4C(=O)NCc4ccc(-c5scnc5C)cc4)C(C)(C)C)CC3)nc(N3CCC(F)(F)CC3)nc2cc1OCCCN1CCCC1 [Compound 14, (2R,4S)-1-((S)-2-(12-(4-(4-((2-(4,4-difluoropiperidin-1-yl)-6-methoxy-7-(3-(pyrrolidin-1-yl)propoxy)quinazolin-4-yl)amino)piperidin-1-yl)butanamido)dodecanamido)-3,3-dimethylbutanoyl)-4-hydroxy-N-(4-(4-methylthiazol-5-yl)benzyl)pyrrolidine-2-carboxamide] | – | – | similarly inhibited | similarly inhibited | – |

Now from value to compound, other results behind:

| GLP degradation, in words (GLP [1]; 22Rv1 cells, 0.3 or 3 μM) | G9a degradation, in words (G9a [2]; 22Rv1 cells, 0.3 or 3 μM) | inhibition of G9a enzymatic activity (G9a [3]) | inhibition of GLP enzymatic activity (GLP [4]) | Compound | other results |
| --- | --- | --- | --- | --- | --- |
| little or no degradation | little or no degradation | – | – | COc1cc2c(NC3CCN(CCCC(=O)NCCOCCOCCC(=O)N[C@H](C(=O)N4C[C@H](O)C[C@H]4C(=O)NCc4ccc(-c5scnc5C)cc4)C(C)(C)C)CC3)nc(N3CCC(F)(F)CC3)nc2cc1OCCCN1CCCC1 [Compound 12, (2S,4R)-1-((S)-2-(tert-butyl)-17-(4-((2-(4,4-difluoropiperidin-1-yl)-6-methoxy-7-(3-(pyrrolidin-1-yl)propoxy)quinazolin-4-yl)amino)piperidin-1-yl)-4,14-dioxo-7,10-dioxa-3,13-diazaheptadecanoyl)-4-hydroxy-N-(4-(4-methylthiazol-5-yl)benzyl)pyrrolidine-2-carboxamide] | – |
| little or no degradation | little or no degradation | – | – | COc1cc2c(NC3CCN(CCCC(=O)NCCOCCOCCOCCC(=O)N[C@H](C(=O)N4C[C@H](O)C[C@H]4C(=O)NCc4ccc(-c5scnc5C)cc4)C(C)(C)C)CC3)nc(N3CCC(F)(F)CC3)nc2cc1OCCCN1CCCC1 [Compound 13, (2S,4R)-1-((S)-2-(tert-butyl)-20-(4-((2-(4,4-difluoropiperidin-1-yl)-6-methoxy-7-(3-(pyrrolidin-1-yl)propoxy)quinazolin-4-yl)amino)piperidin-1-yl)-4,17-dioxo-7,10,13-trioxa-3,16-diazaicosanoyl)-4-hydroxy-N-(4-(4-methylthiazol-5-yl)benzyl)pyrrolidine-2-carboxamide] | – |
| – | – | similarly inhibited | similarly inhibited | COc1cc2c(NC3CCN(C(C)C)CC3)nc(N3CCC(F)(F)CC3)nc2cc1OCCCN1CCCC1 [UNC0642, reference compound] | GLP degradation, in words (GLP [1]; K562 cells, 3 μM): did not degrade; GI50 of cell growth inhibition (IC50 in the figure) (K562 cells): unable to suppress cell proliferation; mRNA levels of G9a (G9a mRNA): did not significantly alter; mRNA levels of GLP (GLP mRNA): did not significantly alter; G9a degradation, in words (G9a [2]; K562 cells, 3 μM): did not degrade |
